KCNQ1 inh: inhibitors of human KCNQ1 channel, primary screen, cell-based, thallium flux, high-throughput | Potassium voltage-gated channel subfamily KQT member 1 (Homo sapiens), P51787 | actives 1.3% (n = 310,000) | CHO-K1 KCNQ1, FluxOR thallium flux fluorescence; stronger effect = higher value | B-score at 10 µM | AID 2642, 2010;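 active means compounds whose thallium flux B-score, printed positive for inhibition, exceeds three library SD while starting fluorescence stays within three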;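 further: channel opened by potassium depolarization with thallium stimulus after 20 min compound exposure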
KCNK9 inh: KCNK9 potassium channel inhibitors, primary screen, HEK293 cells, thallium flux | FluxOR thallium flux fluorescence; stronger effect = lower value | B-score at 10 µM | actives 1.2% (n = 310,000) | AID 488922, 2010;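 active means ratio B-score over 3 SD below the library mean, with starting fluorescence within 5 SD of its mean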;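 further: negative B-score means less thallium flux so channel inhibition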
Kir21 inh: inhibitors of mouse Kir2.1 inward-rectifier potassium channel. Inward rectifier potassium channel 2 (Mus musculus), P35561. HEK293-Kir2.1, FluxOR thallium flux fluorescence; stronger effect = lower value. B-score at 10 µM. actives 0.85% (n = 310,000);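 active means fluorescence ratio B-score at or below minus 3 SD of library scores, with starting-brightness B-score within 2 SD, cut at about -4.2 in these data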;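 further: channel flux triggered by added potassium and thallium sulfate stimulus; B-score of peak minus minimum fluorescence over baseline after thallium stimulus; more negative B-score means stronger Kir2.1 block with less thallium influx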
KCNK3 block: human KCNK3 channel inhibitors, primary screen, CHO cells, FluxOR thallium flux, B-score. Potassium channel subfamily K member 3 (Homo sapiens), O14649. FluxOR fluorescence; stronger effect = lower value. B-score at 10 µM. actives 0.84% (n = 340,000);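 active means B-score under library mean minus 4 SD, starting fluorescence ratio at most library mean plus 5 SD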;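 further: more negative B-score means stronger inhibition of thallium flux through KCNK3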
hERG protect: hERG rescue from dofetilide block, primary screen, cell-based, CHO-hERG, FluxOR thallium flux, dofetilide IC70. AID 1511, 2009. Voltage-gated inwardly rectifying potassium channel KCNH2 (Homo sapiens), Q12809. actives 0.51% (n = 310,000). activation (rescue from dofetilide block), less the hit threshold, % at 10 µM. dofetilide IC70 present;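 active means activation above the mean of controls blocked by dofetilide plus 5 SD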;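 further: thallium influx through hERG after potassium depolarization seen as dye fluorescence rise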
KCNQ1 pot: potentiators or activators of KCNQ1 channel, primary screen, cell-based, thallium flux, high-throughput; B-score at 10 µM; actives 0.35% (n = 310,000); CHO-K1 KCNQ1, thallium flux FluxOR fluorescence; stronger effect = higher value; Potassium voltage-gated channel subfamily KQT member 1 (Homo sapiens), P51787;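 active means fluorescence ratio B-score, a plate-corrected score, at least three library SD, with initial intensity B-score within 5 SD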
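System: CHO-K1 cells stably expressing KCNQ1 / Medium: assay buffer for compound exposure, DMSO matched across wells / Reagent: thallium- and potassium-containing depolarizing buffer / Compound: one concentration, matched DMSO / Incubation: 20 min compound pretreatment at room temperature / Measured by: kinetic FluxOR fluorescence, 10 s baseline plus 110 s post-stimulus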
The depositor's hits bear a star; i = inactive; / = no result shown. Compounds with a hit are over-represented: about 3.7% of the library has one in this group of screens.

SMILES	KCNQ1 inh	KCNK9 inh	Kir21 inh	KCNK3 block	hERG protect	KCNQ1 pot
CCOc1ccccc1N(CC(=O)N1CCCCCC1)S(C)(=O)=O	i	i	-0.71	i	-12.6	i
CN(CCOCCOc1ccc2ccccc2c1)Cc1ccccc1	i	i	-7.01*	i	-13.6	i
Cc1ccc(NC(=O)Nn2cnnc2)cc1	i	i	0.49	i	-6.6	i
CCCN(CCC)C(=S)NC(=O)c1ccc(Cl)cc1Cl	i	i	1.27	i	24.7*	55*
COc1ccc(C(=O)/C(=C\c2ccco2)N2C=CC=CC2=C(C#N)C#N)cc1	i	i	-9.88*	i	-18.7	i
Cc1nn(-c2ccccc2)c2nc(C(F)(F)F)[nH]c(=O)c12	i	i	1.31	i	-1.1	i
COc1ccc(C)cc1N(C(=O)COc1ccccc1)c1nc2ccccc2s1	i	i	0.94	i	-8.2	i
CCOC(=O)C[C@H]1c2cc(F)ccc2S(=O)(=O)N1c1ccccc1	i	i	-5.03*	i	-13.5	i
COc1cccc(/C=N/Nc2ccc(S(=O)(=O)O)cc2)c1O	i	i	0	i	-7.8	i
CCN(C(=O)c1ccc(Cl)cc1[N+](=O)[O-])c1ccccc1C	i	i	-4.95*	i	-9.5	i
CC1(C)Cc2cccc(OCC(=O)N3CCN(S(=O)(=O)c4ccc(F)cc4)CC3)c2O1	i	i	-0.01	i	-12.2	i
CC1=NN(c2ccccc2)C(=O)/C1=C/c1cccs1	i	i	-0.33	i	-8.8	i
NC(=O)c1ccc(Cc2ncc(C(F)(F)F)cc2Cl)s1	i	i	-0.75	i	0.6	i
Cc1ccc(CCNS(=O)(=O)c2cc3c(cc2Cl)NC(=O)CO3)cc1	i	i	0.54	i	-7.9	i
CCCCCCc1c(C)c2ccc(OCC(=O)N3CCC[C@H]3C(=O)O)c(C)c2oc1=O	i	i	0.56	i	-8.1	i
CC1Cc2ccccc2N1S(=O)(=O)c1cccc(C(=O)NCc2ccncc2)c1 (configuration not stated)	/	/	/	-9.55*	/	/
COc1ccc(NC2CCCN(C(=O)CCc3cccc(F)c3)C2)cc1 (configuration not stated)	i	i	-2.31	i	-9.6	i
Cc1cc(C)nc(NC(=O)c2cc(-c3ccc(C)s3)nc3ccccc23)c1	6*	i	2.5	i	-4.6	i
CCCCn1c(=O)[nH]c(=O)c2c1nc(-c1ccccc1OC(F)F)n2C	i	i	-0.7	i	-15.7	i
COc1cc(C2NC(=O)NC(C)=C2C(=O)OCc2ccccc2)ccc1O (configuration not stated)	i	i	0.34	i	-10.8	i
N#CC1=C(N)SC(N)=C(C#N)C1Cc1ccccc1	9*	i	-0.79	i	-13.0	i
COc1cccc(-c2nn(-c3ccccc3)cc2CN(C)C(C)c2ccon2)c1 (configuration not stated)	6*	i	-0.11	i	-5.4	i
Cc1ccccc1-c1nc(S(=O)(=O)c2ccc(Br)cc2)c(NCc2cccnc2)o1	i	i	0.04	-9.13*	-16.8	i
O=C(Nc1ccc2c(c1)C(=O)OC2)c1ccc(F)cc1F	i	i	1.42	i	-6.8	i
CN(Cc1ccon1)Cc1cn(Cc2ccccc2)nc1-c1ccc2c(c1)OCO2	i	i	-1.6	i	-10.5	i
SMILES	KCNQ1 inh	KCNK9 inh	Kir21 inh	KCNK3 block	hERG protect	KCNQ1 pot
COC(=O)c1ccc(COC(=O)c2ccc(C)c(S(=O)(=O)N3CCCCC3)c2)cc1	/	/	/	-9.17*	/	/
Cc1cc(-c2nnc(SCCC(=O)Nc3ccccc3)o2)no1	i	i	0.54	i	-0.8	i
O=C(Cn1nnc(-c2cccc(C(F)(F)F)c2)n1)N1CCCCCC1	i	i	-0.59	i	5.1*	i
CCOc1cccc(CN(C)CC2CCCN(CCc3ccc(Cl)cc3)C2)c1O (configuration not stated)	i	i	-7.33*	i	-4.7	i
CC/C(C)=N/NC(=O)c1[nH]c2ccc(C)cc2c1-c1ccccc1	i	i	-0.87	i	5.5*	i
C=CCc1ccc(OCCN2CCc3ccccc3C2)c(OC)c1	i	i	-10.2*	i	-12.0	i
COCC1=C(C(=O)OC)C(c2cccs2)n2ncnc2N1 (configuration not stated)	i	i	0.05	i	-0.1	i
CNC(=O)COC(=O)C1CCN(S(=O)(=O)c2ccc3c(c2)OCCO3)CC1	/	/	/	i	/	/
CCn1c(CNc2cccc(Cl)c2)nnc1SCC(=O)OC1CCCCC1	i	i	-5.14*	i	-14.6	i
Cc1ccc(C2=NOC(=O)/C2=C\C=C\c2ccccc2)cc1	i	i	2.01	i	0.5	8*
O=C(CSc1nnnn1-c1cccc(O)c1)NC1CC1	i	i	0.01	i	-4.1	i
CCOC(=O)C1=C(C)n2c(s/c(=C/c3cccc([N+](=O)[O-])c3)c2=O)=NC1c1ccc(O)c(OC)c1 (configuration not stated)	6*	i	-0.2	i	-14.3	i
Cc1cccc(C)c1-n1nnnc1C(C)(C)N1CCN(N=O)CC1	i	i	-0.21	i	-2.8	i
CSCCCN1CCC(n2nccc2NC(=O)CCCc2ccccc2)CC1	i	i	0.76	i	-8.6	i
CS(=O)(=O)c1ccc(Cl)c(NC(=O)CCN2C(=O)NC3(CCCC3)C2=O)c1	/	/	/	i	/	/
COc1ccc(NC(=O)CN(C)C(=O)/C=C/c2cn(-c3ccccc3)nc2-c2cccs2)cc1	i	i	-0.32	i	-18.2	i
CC1=C(C)C(=O)C(CCCCC#CCCCC#CCO)=C(C)C1=O	i	i	-1.39	-14.4*	-17.1	i
COc1ccc(C2(C)CC(C)(C)Nc3ccccc32)cc1 (configuration not stated)	i	i	-3.4	i	-11.9	8*
